Assay outcomes: PubChem BioAssay, several laboratories
An excerpt weighted towards active compounds, which were near 2.3% of everything screened.
RAM network inh: inhibitors of the yeast RAM network, primary screen, dse1pr::URA3 reporter, 5-FOA selection; 1.8% of 190,000 active; AID 868, 2007; S. cerevisiae dse1pr::URA3 reporter, 5-FOA growth OD615, 2 d; analog-sensitive cbk1-as2 kinase mutant strain; inhibition, % at 50 µM;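 active = inhibition above a set limit, 3 SD over mean compound inhibition, cut at about 8.4% in these data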;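 also: 0% = DMSO-only wells with no growth and 100% = 10 µM 1-NA-PP1 full growth; inhibition rescues growth on 5-FOA so higher OD means more RAM inhibition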
ABCG2 inh: ABCG2 efflux pump inhibitors, primary screen, multiplex with ABCB1, IgMXP3 cells, flow cytometry; Broad substrate specificity ATP-binding cassette transporter ABCG2 (Homo sapiens), Q9UNQ0; JC-1 efflux; inhibition, % at 6.6 µM; 0.1% of 190,000 active; AID 1325, 2008;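 active = inhibition above 80%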;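 also: 0% = DMSO and 100% = nicardipine control wells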
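Incubation: cells with compound and JC-1, 10 min at 25 °C, rotating, no wash / Test system: IgMXP3 (ABCG2) plus far-red-tagged CCRF-Adr (ABCB1) cells / Compound dosing: one concentration, 6.6 µM final / Also added: JC-1 fluorescent substrate / Evaluation: efflux inhibition in percent versus controls / Detection: flow cytometry, 530 nm JC-1 signal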
Arbovirus anti: antivirals against arbovirus infection, primary screen, cell-based, full library, 10K replicate subset; arbovirus infection cell-based antiviral screen; inhibition, % at 10 µM; 0.37% of 200,000 active; in the data active = inhibition above about 30%
ABCB1 block: ABCB1 efflux pump inhibitors, primary screen, cell-based, multiplex, flow cytometry, ABCG2 counter-screen | CCRF-Adr cells, JC-1 efflux | 0.067% of 190,000 active | inhibition, % at 6.6 µM | ATP-dependent translocase ABCB1 (Homo sapiens), P08183; in the data active = inhibition above about 40%;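 also: 0% = vehicle and 100% = reference inhibitor; higher value means more JC-1 retained so stronger ABCB1 efflux block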
Target sequence (P08183 whole entry, looked up): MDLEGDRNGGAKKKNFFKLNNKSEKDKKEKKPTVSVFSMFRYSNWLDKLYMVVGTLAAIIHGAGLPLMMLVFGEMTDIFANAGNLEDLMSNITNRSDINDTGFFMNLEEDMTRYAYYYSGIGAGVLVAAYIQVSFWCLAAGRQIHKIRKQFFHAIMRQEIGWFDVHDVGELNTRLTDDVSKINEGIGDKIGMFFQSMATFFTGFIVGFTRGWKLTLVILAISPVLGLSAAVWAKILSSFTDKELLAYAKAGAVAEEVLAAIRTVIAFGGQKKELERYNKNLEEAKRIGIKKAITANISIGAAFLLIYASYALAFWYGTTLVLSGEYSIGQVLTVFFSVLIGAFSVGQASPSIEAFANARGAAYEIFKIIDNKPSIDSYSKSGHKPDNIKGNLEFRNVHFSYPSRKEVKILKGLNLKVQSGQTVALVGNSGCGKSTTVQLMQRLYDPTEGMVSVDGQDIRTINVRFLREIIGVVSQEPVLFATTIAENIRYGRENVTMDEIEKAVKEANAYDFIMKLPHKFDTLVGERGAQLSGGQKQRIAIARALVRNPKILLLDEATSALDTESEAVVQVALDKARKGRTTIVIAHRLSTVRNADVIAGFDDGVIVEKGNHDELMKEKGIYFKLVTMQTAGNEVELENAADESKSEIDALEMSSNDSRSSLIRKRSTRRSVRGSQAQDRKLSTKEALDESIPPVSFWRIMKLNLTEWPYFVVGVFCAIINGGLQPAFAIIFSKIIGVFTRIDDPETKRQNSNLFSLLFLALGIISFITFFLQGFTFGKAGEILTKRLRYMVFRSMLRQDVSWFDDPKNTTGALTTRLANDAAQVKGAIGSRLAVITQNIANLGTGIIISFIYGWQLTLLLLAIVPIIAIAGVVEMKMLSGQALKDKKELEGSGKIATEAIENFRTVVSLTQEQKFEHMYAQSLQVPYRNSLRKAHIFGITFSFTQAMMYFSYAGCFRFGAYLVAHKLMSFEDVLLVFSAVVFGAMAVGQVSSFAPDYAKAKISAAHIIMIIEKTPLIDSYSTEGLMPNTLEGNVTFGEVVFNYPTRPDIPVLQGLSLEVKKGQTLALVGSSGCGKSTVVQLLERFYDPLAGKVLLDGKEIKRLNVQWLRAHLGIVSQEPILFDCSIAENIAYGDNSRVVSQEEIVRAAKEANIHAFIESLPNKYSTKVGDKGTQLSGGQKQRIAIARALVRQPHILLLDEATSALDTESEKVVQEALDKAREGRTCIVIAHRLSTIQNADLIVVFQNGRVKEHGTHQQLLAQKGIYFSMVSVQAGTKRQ
* hit, by the source's call.

SMILES	RAM network inh	ABCG2 inh	Arbovirus anti	ABCB1 block
Cn1c(COc2ccccc2)nnc1SCC(=O)Nc1ccc(S(N)(=O)=O)cc1	2	0	8	0
C=CCN(CC=C)C(=S)NC(=O)c1ccc([N+](=O)[O-])cc1	-1	6	-6	0
COc1ccc(OC)c(Nc2nc(-c3ccccc3O)nc3ccccc23)c1	9.7*	-1	5	0
O=C(O)c1cc(-c2ccc(/C=C3/SC(=S)N(Cc4ccccc4)C3=O)o2)ccc1Cl	9.4*	0	9	4
CC(C)CSc1nnc2c(n1)[nH]c1ccccc12	5	4	3	0
Cc1ccccc1N=C1SCC(=O)N1Cc1ccccc1	0	7	37*	0
COc1ccc(-n2c(COc3cccc(C)c3)nnc2SCC(=O)NCc2ccco2)cc1	0	5	-5	3
Cc1ccccc1N=C1NC(=O)/C(=C/c2cccn2-c2cccc(C(=O)O)c2)S1	8	0	76*	0
O=C(C1CCCN(S(=O)(=O)c2cccc3nsnc23)C1)N1CC=C(c2ccccc2)CC1 (stereo not drawn)	3	2	4	1
CSc1nc2[nH]c3c(c2c2nncn12)CC(C)(C)OC3	0	2	2	0
COc1ccc(Nc2nnc(Cc3ccc(Cl)cc3)c(=O)[nH]2)c(OC)c1	0	2	-6	1
NS(=O)(=O)c1ccc(NC(=O)CSc2nnc(COc3ccccc3Cl)n2C2CC2)cc1	9.5*	0	8	0
Cc1ccccc1-n1nc(CSc2nc3ccccc3[nH]2)c(-c2ccccc2)c1N	-1	13	40*	5
Cc1ccccc1OCCSCc1nc2ccccc2[nH]1	0	20	66*	1
CCOC(=O)C1=Nc2ccccc2C1=[N+]=[N-]	-1	0	45*	0
CC1CC(C)CN(C(=O)COc2ccc([N+](=O)[O-])cc2Cl)C1 (stereo not drawn)	3	9	-1	1
Cc1ccc(C(=O)Nc2sc3c(c2C(=O)O)CCCCC3)o1	1	1	47*	0
Cc1ccc(Nc2nc(N)c([N+](=O)[O-])c(N3CCC(C)CC3)n2)cc1C	1	5	-36	0
CCOc1ccc(S(=O)(=O)N2CCN(c3ccccc3OC)CC2)c2cccnc12	0	0	34*	1
CCNS(=O)(=O)c1ccc(NC(=O)c2ccccc2SCCOC)cc1	0	2	0	0
CN(Cc1ccccc1)CC(O)COc1ccc(CNCc2nccn2C)cc1 (stereo not drawn)	1	1	-11	0
Cc1nc(NC(=O)CN(C)S(=O)(=O)c2ccc(Br)cc2)sc1C	3	0	-5	0
Cc1nnc(SCc2ccccc2)n1CC1CCCO1 (stereo not drawn)	-1	-1	2	0
Cc1cccc(COCC(Cc2ccccc2)N2CCN(C(=O)c3cc(Cl)cc(Cl)c3)CCC2=O)c1 (stereo not drawn)	11*	12	-28	8
COc1ccccc1/C=C(/C(=O)OCC(=O)N(C)Cc1ccccc1)c1ccccc1	10*	14	6	1
SMILES	RAM network inh	ABCG2 inh	Arbovirus anti	ABCB1 block
Cc1ccc(/C=C2/SC(=S)N(CC(=O)Nc3ncc(Cc4ccc(C)cc4)s3)C2=O)cc1	11*	0	-25	0
CCOc1ccc2nc(NC(=O)Nc3ccccc3)sc2c1	0	7	13	-5
Cc1ccc(C(=O)Nc2ccccc2N2CCN(C(=O)C(C)C)CC2)cc1	2	2	-4	1
O=C(Nc1ccn(Cc2ccccc2F)n1)c1ccc(COc2cccc(Br)c2)cc1	11*	11	-17	1
CCOc1ccc(-n2c(=S)sc3c(=O)[nH]c(SCC(=O)NCC4CCCO4)nc32)cc1 (stereo not drawn)	8.7*	0	4	0
CCCN(CCO)Cc1ccc(Br)cc1	1	1	5	0
COc1cc(/C=C2/NC(=O)N(CC(=O)Nc3cccc(C)c3)C2=O)ccc1OCC(N)=O	3	-1	-1	0
O=c1c2ccccc2c(C=Nc2ccc(S(=O)(=O)N3CCCCC3)cc2)c(O)n1-c1ccc(Cl)cn1	5	-2	-2	-9
Cc1ccc(C)c(NC(=O)CSc2nnc(-c3ccco3)o2)c1	1	-1	1	0
CCOc1cccc(C(=O)Nc2ccccc2N2CCN(C(=O)C(C)C)CC2)c1	2	16	35*	7
O=C(/C=C/c1ccc(N2CCC(c3ccccc3)=N2)cc1)c1ccccc1	11*	81*	-13	75*
COc1ccc(CNc2nc3c(c(=O)n(Cc4ccc(Br)cc4)c(=O)n3C)n2C)cc1	8.8*	3	-5	1
CC(C)(C)N/N=C/c1c(O)n(-c2ccc(Cl)cn2)c(=O)c2ccccc12	8.5*	2	-5	0
O=C(O)c1cccc(-n2cccc2C=C2C(=O)c3ccccc3C2=O)c1	3	2	1	-1
CCCCNC(=S)N(C)/N=C/c1sc(N2CCCCC2)nc1-c1cccs1	9.9*	6	13	0
COc1ccccc1C(CC(=O)c1ccccc1)CC(=O)c1ccccc1	11*	3	-1	1
O=C(Nc1ccc(NC(=O)c2cccs2)cc1Cl)c1ccco1	3	-6	-10	-1
COc1cccc2sc(NN)nc12	0	-2	37*	-1
COc1cc(OC)c(NC(=O)CCCn2c(=O)oc3ccccc32)cc1Cl	11*	5	2	1
O=C(Nc1ccc(S(=O)(=O)Nc2ncccn2)cc1)c1cnc(Cl)c(Cl)c1	11*	-1	4	0
CC(C)(C)n1nnnc1C(c1cccs1)N(Cc1cccnc1)Cc1ccco1 (stereo not drawn)	0	2	-1	2
O=C(CNC(=O)COc1ccccc1)NCc1ccccc1F	1	2	4	1
CCOC(=O)C1CCCN(C(=O)Cn2nc(CC)n3c(cc4sccc43)c2=O)C1 (stereo not drawn)	0	6	-6	1
O=C(Nc1sc2c(c1C(=O)O)CCCCC2)c1cccs1	0	2	46*	0
CCCc1nnc(-c2cc(OC)c(OC)c(OC)c2)o1	2	14	3	1
SMILES	RAM network inh	ABCG2 inh	Arbovirus anti	ABCB1 block
Cc1ccccc1-c1nnc(NC(=O)c2cc3ccccc3oc2=O)s1	2	20	-4	2
O=C(CCC(=O)OCc1cccc([N+](=O)[O-])c1)Nc1ccccc1Cl	3	-1	3	0
O=C(CCSc1nnc2scc(-c3ccccc3)n12)NCc1ccc2c(c1)OCO2	10*	-6	-4	-4
CCOC(=O)N1CCC(N2CCCC(C(=O)c3ccc4cc(OC)ccc4c3)C2)CC1 (stereo not drawn)	0	-3	-10	-2
Nc1c(C(=O)Nc2ccccc2)sc2nc(-c3ccco3)ccc12	11*	-1	0	0
CC1=Nc2ccc(C)cc2/C1=C/c1c(N)n2c(S(=O)(=O)C(C)C)nsc2nc1=O	2	-1	45*	0
COc1ccc(OCCn2c(C)c(/C=N/n3cnnc3)c3ccccc32)cc1	10.0*	6	6	1
